Source: PMC3694426 (Clinical cancer research : an official journal of the …, 2013)

Tested on: basal cell carcinoma (BCC)
Test: antitumor activity in patients with BCC
Type: in vivo, human
Summary of the method: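 Oral test compound, once daily in 28-day cycles, given as an outpatient, preceded by a single dose 7 days before cycle 1. BCC patients were dosed at 130 or 160 mg. Evaluable meant more than one dose plus a post-baseline clinical or RECIST 1.0 assessment. Treatment continued until progression, unacceptable adverse events or withdrawal.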

[1] = 28 evaluable vismodegib-naïve BCC patients

For CC1=C2C[C@H]3[C@@H](CC[C@@H]4C[C@H](NS(C)(=O)=O)CC[C@@]43C)[C@@H]2CC[C@@]2(C1)O[C@@H]1C[C@H](C)CN[C@H]1[C@H]2C [IPI-926], the “complete response (CR)” value [1] was 2 patients, the “partial response (PR)” value [1] was 6 patients and the “patients with objective response” value [1] was “Eight”. For the same compound, the “patients showing a response” value (HhP inhibitor-naïve evaluable BCC patients, doses ≥130 mg) was 8 of 28, the “difference in efficacy between the 130- and 160-mg dose levels” value (full BCC cohort (N = 39)) was “no apparent difference in efficacy” and the objective responses (nine BCC patients previously treated with vismodegib) was “no objective responses”.
